Active and inactive are the calls of the source. The calls are words filed in the database; no cut-off is given here.
Legend:
A-431 = experiment: Cytoprotection activity in human A431 cells assessed as inhibition of diphtheria induced toxicity incubated for 20 hrs followed by replacement of [14c]-Leucine containing medium and measured after 4 hrs by liquid scintillation analysis; format: functional, cell-based
A549 [1] = experiment: Inhibition of diphtheria induced toxicity in human A549 cells assessed as protection factor at 15 uM incubated for 20 hrs in presence of bafilomycin A1 followed by replacement of [14c]-Leucine containing medium and measured after 4 hrs by liquid scintillation analysis relative to untreated control; format: functional
Method in brief: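 A549 cells were incubated with Baf A1 (0.15 nM), DABMA (15 μM), both, or DMSO vehicle before DT was added, with the compounds kept present throughout. Toxin protection was read as protein synthesis and expressed as protection factor.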

A549 [2] = experiment: Induction of lysosomal activation in human A549 cells at 30 uM incubated for 2 hrs by LysoTracker Red staining based confocal microscopic analysis; format: functional, cell-based
Method in brief: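 A549 cells were pretreated 2 h with compound (30 or 60 μM) or DMSO, then stained with LysoTracker Deep Red (50 nM, 30 min) plus Hoechst. Intensity was read from 3 × 3 fields per well (10,000 cells/well) by imaging reader; mean ± SEM, n = 4; confocal images.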

A549 [3] = experiment: Inhibition of diphtheria induced toxicity in human A549 cells assessed as protection fold at 30 uM incubated for 20 hrs followed by replacement of [14c]-Leucine containing medium and measured after 4 hrs by liquid scintillation analysis relative to ABMA; format: functional
Method in brief: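 Single-concentration screen: 30 μM compound on A549 cells with increasing DT concentrations, read as protein synthesis inhibition. Protection fold was calculated with ABMA as the positive control.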

[4] = Cytotoxicity against human A549 cells assessed as reduction in cell viability incubated for 24 hrs by Alamar blue assay; format: cell-based
Method in brief: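 A549 cytotoxicity by Alamar Blue viability assay; duplicate wells, mean ± SD, one representative experiment (n = 3).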

HeLa = experiment: Cytotoxicity against human HeLa cells assessed as reduction in cell viability at >100 uM incubated for 20 hrs by Alamar blue assay; format: cell-based
Vero [5] = experiment: Inhibition of TcsL-induced cytotoxicity against African green monkey Vero cells assessed as reversal of toxin-induced cell rounding at 30 uM in presence of TcsL after 16 hrs by inverted microscopic analysis; format: functional, cell-based; conditions: Chlorocebus sabaeus
Method in brief: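 Vero cells were given compound (30 μM) or DMSO, then increasing doses of TcdB for 4 h or TcsL for 16 h. Cell rounding was imaged by inverted microscope. Rounded cells were counted and normalised to total Hoechst-counterstained cells (>100 cells per treatment).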

Vero [6] = experiment: Selectivity index, ratio of CC50 for cytotoxicity against African green monkey Vero cells to EC50 for cytoprotective activity in TcdB-induced cytotoxicity in African green monkey Vero cells; design: species or system Chlorocebus sabaeus
[7] = Cytotoxicity against human HeLa cells assessed as reduction in cell viability incubated for 20 hrs by Alamar blue assay; format: cell-based
[8] = Selectivity index, ratio of CC50 for cytotoxicity against mouse L929 cells to EC50 for cytoprotective activity in Pseudomonas aeruginosa exotoxin-induced cytotoxicity in mouse L929 cells; format: toxicity, cell-based; conditions: read-out: Ratio CC50/EC50

COc1ccc(Br)cc1CNC12CC3CC(C)(CC(C)(C3)C1)C2
Activity (A-431): Active
fold change (FC) (A549 [1]): 300
Activity (A549 [2]): Active
fold change (FC) (A549 [3]): 18.5
CC50 at 24 h [4]: 120 µM
Activity (HeLa): Toxic
inhibition (Vero [5]): Active
Ratio CC50/EC50 (Vero [6]): 6.34
CC50 at 20 h [7]: 117 µM
selectivity ratio [8]: 4.35
